# iPSC survival up = increases survival of single human iPS cells; 360,000 compounds, 0.044% hits; hiPSC single-cell survival, ATPlite luminescence; 100% = ROCK inhibitor wells, 0% = DMSO; survival enhancement, % at 20 µM; in the data active means survival enhancement above about 18%;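 further: cells exposed to compounds for 16 hours before the ATP read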
# DAGLB inhibitor = blocks human DAGLB lipase activity. Q8NCG7. HEK293T DAGLB membrane lysate, EnzChek fluorogenic substrate. inhibition, % at 5.17 µM. 340,000 compounds, 0.059% hits. AID 504411; in the data active means inhibition above about 34%
# Target sequence (Q8NCG7 whole entry, looked up): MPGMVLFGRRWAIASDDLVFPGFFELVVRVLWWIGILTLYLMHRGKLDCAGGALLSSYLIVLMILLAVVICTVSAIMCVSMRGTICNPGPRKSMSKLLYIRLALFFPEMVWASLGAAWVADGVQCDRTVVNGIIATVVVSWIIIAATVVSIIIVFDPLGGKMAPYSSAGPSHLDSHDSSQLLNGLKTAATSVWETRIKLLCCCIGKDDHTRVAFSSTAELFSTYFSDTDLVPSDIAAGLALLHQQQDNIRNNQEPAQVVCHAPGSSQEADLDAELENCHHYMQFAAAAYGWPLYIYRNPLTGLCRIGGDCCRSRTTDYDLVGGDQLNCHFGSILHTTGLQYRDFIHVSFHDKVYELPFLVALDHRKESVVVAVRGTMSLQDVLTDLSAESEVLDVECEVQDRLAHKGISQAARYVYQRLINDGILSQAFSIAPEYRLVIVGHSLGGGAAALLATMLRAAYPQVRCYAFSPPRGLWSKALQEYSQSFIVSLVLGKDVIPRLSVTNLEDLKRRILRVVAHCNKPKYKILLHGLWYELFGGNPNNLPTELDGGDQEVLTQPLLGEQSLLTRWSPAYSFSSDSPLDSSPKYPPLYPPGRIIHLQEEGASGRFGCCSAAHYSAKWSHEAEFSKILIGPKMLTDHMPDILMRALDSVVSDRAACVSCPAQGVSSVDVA
# SKN-1 block = inhibitors of C. elegans SKN-1; 360,000 compounds, 0.49% hits; AID 624304; C. elegans VP596 Pgst-4::GFP/RFP ratio, acrylamide-induced, 24 h; inhibition, % at 21.8 µM;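 active means interference check ratio from 0.5 to 1.5 plus GFP to RFP signal ratio inhibition reaching or exceeding a fixed threshold, cut at about 30% in these data, passing the limit was not always enough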
# Cneo AK release = Cryptococcus neoformans lysis via adenylate kinase release; lysis activity, % at 15 µM; C. neoformans lysis, adenylate kinase release luminescence, 4 h; normalised: neutral wells 0, clomiphene wells 100; AID 651654; 360,000 compounds, 0.2% hits;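 active means mean lysis activity across replicates of at least 80%, whatever share of replicates individually reach that level; inactive means mean lysis activity below 80%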
#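 Test system: log-phase Cryptococcus neoformans yeast cells; Quantity: yeast cell density of 5 × 10^6 cells/mL; Buffer or medium: YPD; Doses: single compound concentration per well; Timing: 4 h at 37 °C static, read 1 h later; Measured by: AK luminescence; Read-out basis: lysis from increased AK signal; Control set: Clomiphene as positive control.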
# rRNA inh HTS = inhibits bacterial ribosomal RNA function over humanized ribosomes; E. coli WT GFP vs humanized-ribosome RFP mutants, fluorescence, 24 h; active compounds read low; DMSO median 0, no signal -100; AID 720706; 350,000 compounds, 1.6% hits; GFP signal change (wild-type ribosome), % (concentration not given with the values);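 active means significant combined selectivity score with lowered wild-type GFP, culture density cut under 30%, mutant RFP and density less affected; inactive means any of these conditions unmet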
# MT1-MMP act inh = inhibitors of human MT1-MMP activation. P50281. HT1080 RFP-PRO-GFP cells, GFP/RFP ratio fluorescence, overnight; percent of plate control window, DMSO zero. GFP/RFP ratio change, % at 20 µM. 360,000 compounds, 0.061% hits. AID 651647;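 active means GFP/RFP ratio change of at least 30% with cell ATP level not reduced by more than half and red fluorescence within 50% of control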
#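 Material – HT1080 RFP-PRO-GFP cells · Control set – DMSO wells and RFP-L50D-GFP cells · Incubation – overnight cell settling, then overnight compound exposure, 37 °C, 5% CO2 · Compound dosing – single-point 20 µM compound, 1% DMSO · Read-out – GFP/RFP fluorescence ratio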
# Hits are given with their value; i = inactive; nt = no result shown; ! = not active in a repeat. A selection: hits, their analogues and other compounds. The true share with any hit is near 1.8%.
SMILES,iPSC survival up,DAGLB inhibitor,SKN-1 block,Cneo AK release,rRNA inh HTS,MT1-MMP act inh
Cc1cc(OC(C)C(=O)NCC(O)c2ccccc2)c2c(C)c(C)c(=O)oc2c1 (stereo not drawn),i,i,i,i,i,i
C[C@@H]1CN([C@H](C)CO)C(=O)c2cc(-c3ccncc3)cnc2O[C@@H]1CN(C)C(=O)c1ccncc1,nt,nt,nt,i,i,nt
O=[N+]([O-])c1cc(CN2CCCC2)ccc1Sc1ccc(Cl)cc1,i,i,52,nt,i,i
Cc1c(C#N)c(O)n(CCO)c(=O)c1N=Nc1ccccc1,i,i,40,i,i,i
CC1=NN(c2ccccc2)C(=O)C1/C=C1\NC(=S)NC1=O (stereo not drawn),i,i,i,i,i,i
CC1CCN(S(=O)(=O)c2ccc(C(=O)Nc3nnc(C4=COCCO4)o3)cc2)CC1,i,i,i,i,-23.2,i
CCOC(=O)c1c(NC(=O)CN2CCCCC2)sc2c1CCN(C(=O)OCC)C2,i,i,i,nt,-38.3,i
Cc1cc(NC(=O)COC(=O)c2ccccc2S(=O)(=O)N(C)c2ccccc2)no1,i,i,i,nt,-33,i
Clc1ccc(Nc2ncnc3ccc(Br)cc23)cc1,i,i,36,i,nt,i
CC(NC(=O)c1ccc(CS(=O)(=O)c2ccc(Cl)cc2)o1)c1ccc2c(c1)OCCO2 (stereo not drawn),i,i,i,i,-17,i
COc1ccccc1N1CCN(S(=O)(=O)c2ccccc2F)CC1,i,i,i,i,-22,i
CC1(C)C(=Cc2ccccc2)C(=O)c2ccccc21,i,i,41,i,i,i
CC1(c2nnc(-c3ccncc3)o2)CC(c2c(Cl)cccc2Cl)=NO1 (stereo not drawn),i,i,i,i,i,i
Cc1ccccc1NC(=S)N(Cc1cccs1)C1CCCC1,i,i,i,i,-24,i
CCS(=O)(=O)N[C@H]1CC[C@@H](CC(=O)NCc2ccc(F)cc2)O[C@@H]1CO,nt,nt,nt,i,i,nt
Cc1cccc(NC(=S)NCCSc2ccc(Cl)cc2)c1,i,i,i,i,-37,i
NS(=O)(=O)c1cccc(NC(=O)CSc2nc3ccc(Cl)cc3[nH]2)c1,i,i,i,i,-37,i
O=C(C[C@H]1CC[C@H](NC(=O)Cc2ccccn2)[C@@H](CO)O1)NCCc1ccccc1,nt,nt,nt,i,i,nt
Cc1cccc(CCNS(=O)(=O)c2ccc3c(c2)NC(=O)CS3)c1,i,i,i,i,-35,i
Cc1cccn2c(=O)c(/C=C3\SC(=S)NC3=O)c(NCCCN3CCOCC3)nc12,i,i,52,i,i,i
CCN1CCN(c2cc(C)c3cc(NC(=S)N4CCCCC4)ccc3n2)CC1,i,i,37.5,i,i,i
Fc1ccc(OCc2nc(-c3ccncc3)n[nH]2)cc1,i,i,i,nt,i,i
COc1cccc(C2C3=C(CCCC3=O)Nc3nc(-c4cc(OC)c(OC)c(OC)c4)nn32)c1 (stereo not drawn),i,i,i,i,nt,i
COc1ccccc1NC(=O)N1CCCCN2[C@H](CO)[C@@H](c3ccc(C#Cc4ccccc4)cc3)[C@H]2C1,nt,nt,nt,i,i,nt
Cc1ccc(N=Nc2cc(C)ccc2O)c(C)c1,i,i,i,i,i,i
SMILES,iPSC survival up,DAGLB inhibitor,SKN-1 block,Cneo AK release,rRNA inh HTS,MT1-MMP act inh
O=C(C[C@@H]1CC[C@H]2[C@@H](COC[C@H](O)CN2Cc2cccc(C(F)(F)F)c2)O1)NCc1ccccc1,nt,nt,nt,100,i,nt
O=C1CCCn2cc(nn2)COC[C@H](Cc2ccccc2)N1,nt,nt,nt,i,i,nt
CNC[C@H]1Oc2ccc(NC(=O)Nc3ccc(OC)cc3)cc2CC(=O)N([C@H](C)CO)C[C@H]1C,nt,nt,nt,i,i,nt
CCCC#Cc1cnc2c(c1)C(=O)N([C@H](C)CO)C[C@H](C)[C@@H](CN(C)C(=O)Nc1ccccc1F)O2,nt,nt,nt,i,i,nt
COc1ccc(C2CN=NC23CCCc2ccccc2C3=O)cc1 (stereo not drawn),i,i,i,i,nt,i
NC(=O)c1cc(N)ccc1N1CCCCC1,i,nt,i,nt,i,i
C[C@@H]1CCCCO[C@H](CN(C)C(=O)Nc2cccc3ccccc23)[C@H](C)CN([C@H](C)CO)C(=O)c2cc(NS(=O)(=O)c3cn(C)cn3)ccc2O1,nt,nt,nt,i,i,nt
C[C@H]1CN([C@@H](C)CO)C(=O)Cc2cc(NS(=O)(=O)c3ccc(F)cc3)ccc2O[C@H]1CN(C)S(=O)(=O)c1ccc(F)cc1,nt,nt,nt,100,i,nt
COc1ccc(Cl)cc1C(=O)Nc1ccccc1N1CCCCC1,i,i,35,i,i,i
C[C@H](CO)N1C[C@H](C)[C@@H](CN(C)C(=O)C2CCCCC2)OCCCC[C@H](C)Oc2ccc(NC(=O)NC3CCCCC3)cc2C1=O,nt,nt,nt,i,i,nt
Cc1ccc(Nc2nc(-c3cccs3)cs2)nc1,i,i,46.4,i,i,i
CC(=O)N1CC(C)Sc2ccc(S(=O)(=O)NCCc3ccccc3)cc21 (stereo not drawn),i,i,i,i,-25.4,i
Cc1cc(SCC(=O)c2ccccc2)n2ncc(-c3ccccc3)c2n1,i,i,i,nt,-51,i
CCn1nc(C(=O)Nc2cccc(S(=O)(=O)N3CCCC3)c2)c2ccccc2c1=O,i,i,i,i,-26.6,i
Cn1c(N=Nc2ccccc2)nc2ccccc21,i,i,40,nt,nt,i
CC(=O)N(C)C[C@H]1Oc2cc(-c3cccnc3)ccc2S(=O)(=O)N([C@@H](C)CO)C[C@H]1C,nt,nt,nt,i,i,nt
CCCC#Cc1cnc2c(c1)C(=O)N([C@H](C)CO)C[C@@H](C)[C@@H](CN(C)C(=O)CN1CCOCC1)O2,nt,nt,nt,nt,i,nt
Fc1ccc(-c2nnc(-c3ccc(Cl)cc3)o2)cc1,i,i,i,i,nt,i
Cc1cc(C)nc(SCCC(=O)Nc2cccc3ccccc23)n1,i,i,i,i,nt,i
OC[C@H]1[C@H](c2ccc(-c3cccnc3)cc2)[C@H]2CN(CC3CCOCC3)CCCCN21,nt,nt,nt,i,nt,nt
Cn1nc(C(F)(F)F)c2cc(C(=O)Nc3ccc(F)cc3)sc21,i,i,i,nt,i,i
O=C(C[C@H]1CC[C@@H]2[C@H](COC[C@@H](O)CN2Cc2ccc(Cl)cc2)O1)NCCc1ccccc1,nt,nt,i,i,-21!,i
Cc1ccc2[nH]c(C)c(CCNC(=O)c3c(N)no[n+]3[O-])c2c1,i,i,i,nt,-35,i
CN1CCN(C2CN(Cc3ccccc3)S(=O)(=O)C2)CC1 (stereo not drawn),i,nt,i,i,i,i
O=C(c1cnc(N2CCN(c3ncccn3)CC2)c2ccccc12)N1CCN(c2ncccn2)CC1,i,i,i,i,nt,i
